From ChEMBL document CHEMBL2157976, “Design, synthesis and biological activities of sorafenib derivatives as antitumor agents” (Bioorg Med Chem Lett, 2012)
Active and inactive are the calls of the source. The calls are words filed in the database; no cut-off is given here.

What was measured:
[1] = test system: MDA-MB-231; assay: Cytotoxicity against human MDA-MB-231 cells after 48 hrs by MTT assay; type: functional, cell-based; settings: MDA-MB-231, 48 h
Method in brief: (§1)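 All three human tumour lines were screened in parallel by MTT colorimetric viability assay, with sorafenib as positive control. Antiproliferative potency was expressed as IC50.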

[2] = test system: PC-3; assay: Cytotoxicity against human PC3 cells after 48 hrs by MTT assay; type: functional, cell-based; settings: PC-3, 48 h; method in brief: as §1
[3] = test system: HCT-116; assay: Cytotoxicity against human HCT116 cells after 48 hrs by MTT assay; type: functional, cell-based; settings: HCT-116, 48 h; method in brief: as §1
[4] = test system: Aorta; assay: Antiangiogenic activity in Sprague-Dawley rat aortic ring assessed as inhibition of blood vessel formation at 0.1 uM after 6 days by inverted microscopic analysis; type: functional, tissue-based
Method in brief: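 Sprague-Dawley rat aortic segments were embedded in wells coated with growth factor-reduced Matrigel. They were cultured for 6 d with or without compound, and untreated wells served as control. Microvessel sprouting from the segments was scored.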

With `O=C(NCc1ccccc1)c1cc(Oc2cccc(NC(=S)Nc3cccc(C(F)(F)F)c3)c2)ccn1` the IC50 [1] was 75 µM, the IC50 [2] was 11 µM and the IC50 [3] was 7.5 µM.

In the case of `O=C(NC1CCCCC1)c1cc(Oc2cccc(NC(=S)Nc3cccc(C(F)(F)F)c3)c2)ccn1`, the IC50 [1] is reported as over 100 µM, the IC50 [2] is reported as 16.8 µM and the IC50 [3] is reported as 8.4 µM.

`O=C(c1cc(Oc2cccc(NC(=S)Nc3ccc(Cl)c(C(F)(F)F)c3)c2)ccn1)N1CCCC1` gave an IC50 [1] of 40.2 µM, an IC50 [2] of 12.1 µM and an IC50 [3] of 22.4 µM.

With `O=C(NC1CCCCC1)c1cc(Oc2cccc(NC(=S)Nc3ccc(F)c(F)c3)c2)ccn1` the IC50 [1] was over 100 µM, the inhibition [4] was “Active” and the IC50 [2] was 8.1 µM. The IC50 [3] was 8.9 µM.

In the case of `CCNC(=O)c1cc(Oc2cccc(NC(=S)Nc3ccc(F)c(F)c3)c2)ccn1`, the IC50 [1] is reported as over 100 µM, the IC50 [2] is reported as 26.3 µM and the IC50 [3] is reported as 30.3 µM.

`O=C(NCc1ccccc1)c1cc(Oc2cccc(NC(=S)Nc3ccc(Cl)cc3)c2)ccn1` showed an IC50 [1] of over 100 µM, an IC50 [2] of 15.8 µM and an IC50 [3] of 16.5 µM.

Work on `O=C(NC1CC1)c1cc(Oc2cccc(NC(=S)Nc3cccc(C(F)(F)F)c3)c2)ccn1` yielded an IC50 [1] of 34.8 µM, an IC50 [2] of 22.1 µM and an IC50 [3] of 20.2 µM.

For `O=C(NC1CCCCC1)c1cc(Oc2cccc(NC(=S)Nc3ccc(Cl)c(C(F)(F)F)c3)c2)ccn1`, the IC50 [1] was 34.2 µM, the inhibition [4] was “Active” and the IC50 [2] was 2.2 µM. The IC50 [3] was 2.8 µM.

In the case of `CNC(=O)c1cc(Oc2cccc(NC(=S)Nc3ccc(Cl)c(C(F)(F)F)c3)c2)ccn1`, the IC50 [1] is reported as 35.7 µM, the IC50 [2] is reported as 16.1 µM and the IC50 [3] is reported as 15.1 µM.

For `CNC(=O)c1cc(Oc2cccc(NC(=S)Nc3ccc(Cl)cc3)c2)ccn1`, the IC50 [1] was over 100 µM, the IC50 [2] was 24.1 µM and the IC50 [3] was 39.4 µM.

Molecule `CNC(=O)c1cc(Oc2cccc(NC(=S)Nc3cccc(C(F)(F)F)c3)c2)ccn1` has an IC50 [1] of over 100 µM, an IC50 [2] of 24.5 µM and an IC50 [3] of 25.3 µM.

`O=C(NCc1ccccc1)c1cc(Oc2cccc(NC(=S)Nc3ccc(OC(F)(F)F)cc3)c2)ccn1` was tested, and the IC50 [1] was over 100 µM, the IC50 [2] was 6.8 µM and the IC50 [3] was 7.4 µM.

For `CCNC(=O)c1cc(Oc2cccc(NC(=S)Nc3ccc(Cl)c(C(F)(F)F)c3)c2)ccn1`, the IC50 [1] was 22.1 µM, the inhibition [4] was “Active” and the IC50 [2] was 8.5 µM. The IC50 [3] was 6.9 µM.

Work on `CNC(=O)c1cc(Oc2cccc(NC(=S)Nc3ccc(F)c(F)c3)c2)ccn1` yielded an IC50 [1] of over 100 µM, an IC50 [2] of 33.1 µM and an IC50 [3] of 30.3 µM.

With `O=C(NC1CC1)c1cc(Oc2cccc(NC(=S)Nc3ccc(Cl)c(C(F)(F)F)c3)c2)ccn1` the IC50 [1] was 21.2 µM, the IC50 [2] was 6.8 µM and the IC50 [3] was 9.3 µM.

`CNC(=O)c1cc(Oc2cccc(NC(=S)Nc3ccc(OC(F)(F)F)cc3)c2)ccn1` gave an IC50 [1] of over 100 µM, an IC50 [2] of 34.7 µM and an IC50 [3] of 33.8 µM.

For `CNC(=O)c1cc(Oc2ccc(NC(=O)Nc3ccc(Cl)c(C(F)(F)F)c3)cc2)ccn1` [SORAFENIB], the inhibition [4] was “Active” and the IC50 [2] was 6.8 µM.

For `O=C(c1cc(Oc2cccc(NC(=S)Nc3ccc(F)c(F)c3)c2)ccn1)N1CCCC1`, the IC50 [1] was over 100 µM, the IC50 [2] was 45.6 µM and the IC50 [3] was 52 µM.

For `O=C(c1cc(Oc2cccc(NC(=S)Nc3ccc(OC(F)(F)F)cc3)c2)ccn1)N1CCCC1`, the IC50 [1] was 37.8 µM, the IC50 [2] was 34.1 µM and the IC50 [3] was 17.8 µM.

Work on `CC(C)NC(=O)c1cc(Oc2cccc(NC(=S)Nc3ccc(OC(F)(F)F)cc3)c2)ccn1` yielded an IC50 [1] of over 100 µM, an IC50 [2] of 11.8 µM and an IC50 [3] of 18.1 µM.

Work on `O=C(c1cc(Oc2cccc(NC(=S)Nc3cccc(C(F)(F)F)c3)c2)ccn1)N1CCCC1` yielded an IC50 [1] of 35.4 µM, an IC50 [2] of 27 µM and an IC50 [3] of 19.2 µM.

`CNC(=O)c1cc(Oc2cccc(NC(=S)Nc3ccc(Cl)cc3Cl)c2)ccn1` was tested, and the IC50 [1] was over 100 µM, the IC50 [2] was 37.8 µM and the IC50 [3] was 41.2 µM.

`CC(C)NC(=O)c1cc(Oc2cccc(NC(=S)Nc3ccc(Cl)cc3)c2)ccn1` was tested, and the IC50 [1] was 87.5 µM, the IC50 [2] was 21.2 µM and the IC50 [3] was 22.1 µM.

Work on `CCNC(=O)c1cc(Oc2cccc(NC(=S)Nc3cccc(C(F)(F)F)c3)c2)ccn1` yielded an IC50 [1] of 53.1 µM, an IC50 [2] of 18.3 µM and an IC50 [3] of 19.4 µM.
